{"source": "ChEMBL document CHEMBL2176968", "about": "“Identification of less lipophilic riminophenazine derivatives for the treatment of drug-resistant tuberculosis” (J Med Chem, 2012)", "key": {"[1]": {"assay": "Selectivity index, ratio of IC50 for african green monkey Vero cells to MIC for Mycobacterium tuberculosis H37Rv ATCC 27294", "type": "functional"}, "[2]": {"system": "Vero", "assay": "Cytotoxicity against african green monkey Vero cells after 48 hrs by MTT assay", "type": "cell-based", "conditions": "Chlorocebus sabaeus", "in_short": "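Vero cells were exposed to compound. The IC50 was taken as the concentration inhibiting 50% of growth relative to an untreated control.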"}, "[3]": {"system": "Mycobacterium tuberculosis", "assay": "Antimycobacterial activity against Mycobacterium tuberculosis H37Rv ATCC 27294 after 7 days by microplate Alamar blue assay", "type": "functional", "conditions": "H37Rv ATCC 27294, 168 h", "in_short": "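Run in 96-well plates against M. tuberculosis H37Rv using the Alamar Blue read-out. The MIC was taken as the lowest concentration giving >90% growth inhibition.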"}}, "data": [{"compound": "Cc1ccc(Nc2cc3nc4ccccc4n(-c4ccc(Cl)cc4)c-3c/c2=N\\C(C)C)cn1", "values": [{"measurement": "Selectivity Index", "setting": "[1]", "result": 118}, {"measurement": "IC50", "setting": "[2]", "result": 7.09, "unit": "µg/mL"}, {"measurement": "MIC", "setting": "[3]", "result": 0.06, "unit": "µg/mL"}]}, {"compound": "Cc1ccc(Nc2cc3nc4ccccc4n(-c4ccc(Cl)cc4)c-3c/c2=N\\C2CCOCC2)cn1", "values": [{"measurement": "Selectivity Index", "setting": "[1]", "result": 324}, {"measurement": "IC50", "setting": "[2]", "result": 9.73, "unit": "µg/mL"}, {"measurement": "MIC", "setting": "[3]", "result": 0.03, "unit": "µg/mL"}]}, {"compound": "Clc1ccc(-n2c3c/c(=N\\C4CCOCC4)c(Nc4cncc(Br)c4)cc-3nc3ccccc32)cc1", "values": [{"measurement": "Selectivity Index", "setting": "[1]", "result": 1778}, {"measurement": "IC50", "setting": "[2]", "result": "> 64", "unit": "µg/mL"}, {"measurement": "MIC", "setting": "[3]", "result": 0.036, "unit": "µg/mL"}]}, {"compound": "COC1CCC(/N=c2\\cc3n(-c4ccc(Cl)cc4)c4ccccc4nc-3cc2Nc2cncc(Br)c2)CC1", "note": "(centres undefined)", "values": [{"measurement": "Selectivity Index", "setting": "[1]", "result": 1231}, {"measurement": "IC50", "setting": "[2]", "result": "> 64", "unit": "µg/mL"}, {"measurement": "MIC", "setting": "[3]", "result": 0.052, "unit": "µg/mL"}]}, {"compound": "COc1ncccc1Nc1cc2nc3ccccc3n(-c3ccc(F)cc3)c-2c/c1=N\\C1CCOCC1", "values": [{"measurement": "Selectivity Index", "setting": "[1]", "result": 1641}, {"measurement": "IC50", "setting": "[2]", "result": "> 64", "unit": "µg/mL"}, {"measurement": "MIC", "setting": "[3]", "result": 0.039, "unit": "µg/mL"}]}, {"compound": "Cc1ncccc1Nc1cc2nc3ccccc3n(-c3ccc(F)cc3)c-2c/c1=N\\C(C)C", "values": [{"measurement": "Selectivity Index", "setting": "[1]", "result": 449}, {"measurement": "IC50", "setting": "[2]", "result": 14.4, "unit": "µg/mL"}, {"measurement": "MIC", "setting": "[3]", "result": 0.032, "unit": "µg/mL"}]}, {"compound": "Cc1ccc(Nc2cc3nc4ccccc4n(-c4ccc(F)cc4)c-3c/c2=N\\C(C)C)cn1", "values": [{"measurement": "Selectivity Index", "setting": "[1]", "result": 131}, {"measurement": "IC50", "setting": "[2]", "result": 7.88, "unit": "µg/mL"}, {"measurement": "MIC", "setting": "[3]", "result": 0.06, "unit": "µg/mL"}]}, {"compound": "Cc1ccc(Nc2cc3nc4ccccc4n(-c4ccc(F)cc4)c-3c/c2=N\\C2CCOCC2)cn1", "values": [{"measurement": "Selectivity Index", "setting": "[1]", "result": 112}, {"measurement": "IC50", "setting": "[2]", "result": 14, "unit": "µg/mL"}, {"measurement": "MIC", "setting": "[3]", "result": 0.125, "unit": "µg/mL"}]}, {"compound": "COC1CCC(/N=c2\\cc3n(-c4ccc(F)cc4)c4ccccc4nc-3cc2Nc2ccc(C)nc2)CC1", "note": "(centres undefined)", "values": [{"measurement": "Selectivity Index", "setting": "[1]", "result": 1067}, {"measurement": "IC50", "setting": "[2]", "result": "> 64", "unit": "µg/mL"}, {"measurement": "MIC", "setting": "[3]", "result": 0.06, "unit": "µg/mL"}]}, {"compound": "Cc1ncccc1Nc1cc2nc3ccccc3n(-c3ccc(C(F)(F)F)cc3)c-2c/c1=N\\C(C)C", "values": [{"measurement": "Selectivity Index", "setting": "[1]", "result": 4571}, {"measurement": "IC50", "setting": "[2]", "result": "> 64", "unit": "µg/mL"}, {"measurement": "MIC", "setting": "[3]", "result": 0.014, "unit": "µg/mL"}]}, {"compound": "COC1CCC(/N=c2\\cc3n(-c4ccc(C(F)(F)F)cc4)c4ccccc4nc-3cc2Nc2cccnc2C)CC1", "note": "(centres undefined)", "values": [{"measurement": "Selectivity Index", "setting": "[1]", "result": 5818}, {"measurement": "IC50", "setting": "[2]", "result": "> 64", "unit": "µg/mL"}, {"measurement": "MIC", "setting": "[3]", "result": 0.011, "unit": "µg/mL"}]}, {"compound": "Cc1ccc(Nc2cc3nc4ccccc4n(-c4ccc(C(F)(F)F)cc4)c-3c/c2=N\\C(C)C)cn1", "values": [{"measurement": "Selectivity Index", "setting": "[1]", "result": 1147}, {"measurement": "IC50", "setting": "[2]", "result": 34.4, "unit": "µg/mL"}, {"measurement": "MIC", "setting": "[3]", "result": 0.03, "unit": "µg/mL"}]}, {"compound": "CC(C)/N=c1\\cc2n(-c3ccccc3)c3ccccc3nc-2cc1Nc1cccnc1", "values": [{"measurement": "Selectivity Index", "setting": "[1]", "result": 66}, {"measurement": "IC50", "setting": "[2]", "result": 3.93, "unit": "µg/mL"}, {"measurement": "MIC", "setting": "[3]", "result": 0.06, "unit": "µg/mL"}]}, {"compound": "Cc1ccc(-n2c3c/c(=N\\C(C)C)c(Nc4cccnc4)cc-3nc3ccccc32)cc1", "values": [{"measurement": "Selectivity Index", "setting": "[1]", "result": 45}, {"measurement": "IC50", "setting": "[2]", "result": 2.71, "unit": "µg/mL"}, {"measurement": "MIC", "setting": "[3]", "result": 0.06, "unit": "µg/mL"}]}, {"compound": "CSc1ccc(-n2c3c/c(=N\\C(C)C)c(Nc4cccnc4)cc-3nc3ccccc32)cc1", "values": [{"measurement": "Selectivity Index", "setting": "[1]", "result": 37}, {"measurement": "IC50", "setting": "[2]", "result": 1.83, "unit": "µg/mL"}, {"measurement": "MIC", "setting": "[3]", "result": 0.05, "unit": "µg/mL"}]}, {"compound": "CC(C)/N=c1\\cc2n(-c3ccc(F)cc3)c3ccccc3nc-2cc1Nc1cccnc1", "values": [{"measurement": "Selectivity Index", "setting": "[1]", "result": 208}, {"measurement": "IC50", "setting": "[2]", "result": 6.25, "unit": "µg/mL"}, {"measurement": "MIC", "setting": "[3]", "result": 0.03, "unit": "µg/mL"}]}, {"compound": "CC(C)/N=c1\\cc2n(-c3ccc(C(F)(F)F)cc3)c3ccccc3nc-2cc1Nc1cccnc1", "values": [{"measurement": "Selectivity Index", "setting": "[1]", "result": 655}, {"measurement": "IC50", "setting": "[2]", "result": 19.7, "unit": "µg/mL"}, {"measurement": "MIC", "setting": "[3]", "result": 0.03, "unit": "µg/mL"}]}, {"compound": "CC(C)/N=c1\\cc2n(-c3ccc(OC(F)(F)F)cc3)c3ccccc3nc-2cc1Nc1cccnc1", "values": [{"measurement": "Selectivity Index", "setting": "[1]", "result": 164}, {"measurement": "IC50", "setting": "[2]", "result": 4.93, "unit": "µg/mL"}, {"measurement": "MIC", "setting": "[3]", "result": 0.03, "unit": "µg/mL"}]}, {"compound": "CC(C)/N=c1\\cc2n(-c3ccc(Br)cc3)c3ccccc3nc-2cc1Nc1cccnc1", "values": [{"measurement": "Selectivity Index", "setting": "[1]", "result": 115}, {"measurement": "IC50", "setting": "[2]", "result": 2.3, "unit": "µg/mL"}, {"measurement": "MIC", "setting": "[3]", "result": 0.02, "unit": "µg/mL"}]}, {"compound": "Clc1ccc(-n2c3c/c(=N\\C4CCOCC4)c(Nc4cccnc4)cc-3nc3ccccc32)cc1", "values": [{"measurement": "Selectivity Index", "setting": "[1]", "result": 83}, {"measurement": "IC50", "setting": "[2]", "result": 2.5, "unit": "µg/mL"}, {"measurement": "MIC", "setting": "[3]", "result": 0.03, "unit": "µg/mL"}]}, {"compound": "COC1CCC(/N=c2\\cc3n(-c4ccc(Cl)cc4)c4ccccc4nc-3cc2Nc2cccnc2)CC1", "note": "(centres undefined)", "values": [{"measurement": "Selectivity Index", "setting": "[1]", "result": 401}, {"measurement": "IC50", "setting": "[2]", "result": 12, "unit": "µg/mL"}, {"measurement": "MIC", "setting": "[3]", "result": 0.03, "unit": "µg/mL"}]}, {"compound": "CN1CCC(/N=c2\\cc3n(-c4ccc(Cl)cc4)c4ccccc4nc-3cc2Nc2cccnc2)CC1", "values": [{"measurement": "Selectivity Index", "setting": "[1]", "result": 45}, {"measurement": "IC50", "setting": "[2]", "result": 5.58, "unit": "µg/mL"}, {"measurement": "MIC", "setting": "[3]", "result": 0.125, "unit": "µg/mL"}]}, {"compound": "CC(C)CN1CCC(/N=c2\\cc3n(-c4ccc(Cl)cc4)c4ccccc4nc-3cc2Nc2cccnc2)CC1", "values": [{"measurement": "Selectivity Index", "setting": "[1]", "result": 60}, {"measurement": "IC50", "setting": "[2]", "result": 15.1, "unit": "µg/mL"}, {"measurement": "MIC", "setting": "[3]", "result": 0.25, "unit": "µg/mL"}]}, {"compound": "Clc1ccc(-n2c3c/c(=N\\CCN4CCOCC4)c(Nc4cccnc4)cc-3nc3ccccc32)cc1", "values": [{"measurement": "Selectivity Index", "setting": "[1]", "result": 16}, {"measurement": "IC50", "setting": "[2]", "result": 4.02, "unit": "µg/mL"}, {"measurement": "MIC", "setting": "[3]", "result": 0.25, "unit": "µg/mL"}]}, {"compound": "Fc1ccc(-n2c3c/c(=N\\C4CCOCC4)c(Nc4cccnc4)cc-3nc3ccccc32)cc1", "values": [{"measurement": "Selectivity Index", "setting": "[1]", "result": 123}, {"measurement": "IC50", "setting": "[2]", "result": 7.36, "unit": "µg/mL"}, {"measurement": "MIC", "setting": "[3]", "result": 0.06, "unit": "µg/mL"}]}, {"compound": "COC1CCC(/N=c2\\cc3n(-c4ccc(F)cc4)c4ccccc4nc-3cc2Nc2cccnc2)CC1", "note": "(centres undefined)", "values": [{"measurement": "Selectivity Index", "setting": "[1]", "result": 533}, {"measurement": "IC50", "setting": "[2]", "result": "> 64", "unit": "µg/mL"}, {"measurement": "MIC", "setting": "[3]", "result": 0.12, "unit": "µg/mL"}]}, {"compound": "CN1CCC(/N=c2\\cc3n(-c4ccc(F)cc4)c4ccccc4nc-3cc2Nc2cccnc2)CC1", "values": [{"measurement": "Selectivity Index", "setting": "[1]", "result": 26}, {"measurement": "IC50", "setting": "[2]", "result": 6.44, "unit": "µg/mL"}, {"measurement": "MIC", "setting": "[3]", "result": 0.25, "unit": "µg/mL"}]}, {"compound": "CC(C)CN1CCC(/N=c2\\cc3n(-c4ccc(F)cc4)c4ccccc4nc-3cc2Nc2cccnc2)CC1", "values": [{"measurement": "Selectivity Index", "setting": "[1]", "result": 242}, {"measurement": "IC50", "setting": "[2]", "result": 30.3, "unit": "µg/mL"}, {"measurement": "MIC", "setting": "[3]", "result": 0.125, "unit": "µg/mL"}]}]}
